As usually defined, the EC50 is the concentration needed to bring the measured effect to its halfway point. The IC50 is the concentration needed to halve the response being measured.

Test [1] relates to Rattus norvegicus. Nature of the test: Antihyperglycemic activity in Swiss albino rat model of streptozotocin-induced hyperglycemia assessed as reduction in blood glucose level at 0.36 mg/kg, po measured after 3 hrs by glucometer relative to control. The class given is functional. Details: scale not given: the % may be the effect or the level left. Summed up:
(§1)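 Adult male Swiss albino rats (200-300 g) acclimatized 24 h, then given streptozotocin 60.00 mg/kg i.p. in 0.90% sodium citrate buffer pH 4.50. Those with glucose >250.00 mg/dl at 72 h were used, six per group. Single oral dose; diabetic controls received 1% gum acacia vehicle. Tail blood glucose read by glucometer at 0 and 3 h; % reduction calculated.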

The nature of test [2]: Agonist activity at SUR in Wistar rat islets of pancreas assessed as induction of glucose-stimulated insulin secretion preincubated for 1 hr followed by glucose addition measured after 30 mins by sandwich ELISA. Summed up:
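Islets from fed male-unspecified Wistar rats (200-250 g), pilocarpine-pretreated i.p., isolated by collagenase, then cultured overnight at 16 mmol/l glucose in CMRL-1066 with L-glutamine, gentamycin and 10% FCS at 37°C. Exposed 1 h to compound in DMSO (5, 10, 15, 20 uM), washed in Ringer HEPES, then 30 min at 37°C with 16.7 mmol/l glucose. Insulin measured by rat insulin sandwich ELISA (A450); EC50 reported.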
A general note: ELISA stands for enzyme-linked immunosorbent assay.

The test system of test [3] is Rattus norvegicus. Nature of the test: Antihyperglycemic activity in Swiss albino rat model of streptozotocin-induced hyperglycemia assessed as reduction in blood glucose level at 20 mg/kg, po measured after 3 hrs by glucometer relative to control. Details: scale not given: the % may be the effect or the level left. The class given is functional. The method, boiled down: as §1

The target in test [4] is T1, Peroxisome proliferator-activated receptor gamma (Homo sapiens, UniProt P37231).
T1 sequence (P37231 whole entry): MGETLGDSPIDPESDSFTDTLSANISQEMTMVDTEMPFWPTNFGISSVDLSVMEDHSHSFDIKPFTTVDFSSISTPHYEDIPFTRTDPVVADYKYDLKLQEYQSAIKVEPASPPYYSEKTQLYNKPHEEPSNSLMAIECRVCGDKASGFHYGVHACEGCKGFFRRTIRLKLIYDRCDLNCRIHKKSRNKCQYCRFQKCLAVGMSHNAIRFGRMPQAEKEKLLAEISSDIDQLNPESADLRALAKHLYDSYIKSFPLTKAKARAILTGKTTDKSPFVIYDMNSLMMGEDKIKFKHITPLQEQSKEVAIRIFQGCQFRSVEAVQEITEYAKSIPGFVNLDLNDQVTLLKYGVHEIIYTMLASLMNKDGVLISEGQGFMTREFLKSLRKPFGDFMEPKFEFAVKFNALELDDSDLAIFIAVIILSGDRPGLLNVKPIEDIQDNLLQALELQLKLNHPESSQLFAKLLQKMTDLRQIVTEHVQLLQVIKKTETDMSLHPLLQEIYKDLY
Nature of the test: Displacement of fluormone-PPARgamma Green from recombinant human N-terminal GST-tagged PPARgamma-LBD by fluorescence polarization assay. A general note: Polarisation of emitted light reports the rotation of a fluorescent probe.

Turning to `CCC1=C(C)CN(C(=O)NCCc2ccc(S(=O)(=O)NC(=O)NC3CCC(C)CC3)cc2)C1=O` (stereo unspecified), the Activity with Rattus norvegicus [1] amounted to 26.53%. Moreover, in test [2], the EC50 is 0.73 to 4 µM.

With `Cc1nc2ccccc2n(CC(=O)Nc2ccc(S(=O)(=O)NC(=O)Nc3ccccc3)cc2)c1=O`, the Activity with Rattus norvegicus [3] worked out at 25.15%.

On to `O=C(CN1CC(=O)Nc2ccccc21)Nc1ccc(S(=O)(=O)NC(=S)NC2CCCCC2)cc1`, for which the Activity in the test on Rattus norvegicus [3] was 13.08%.

In the case of `Cc1nc2ccccc2n(CC(=O)Nc2ccc(S(=O)(=O)NC(=O)NC3CCCCC3)cc2)c1=O`, the Activity in the test with Rattus norvegicus [3] is on record as 50.58%. In addition, the EC50 in test [2] was 0.92 µM. For the same compound, the IC50 in test [4] turned out to be 0.482 µM.

Regarding `O=C(CN1CC(=O)Nc2ccccc21)Nc1ccc(S(=O)(=O)NC(=S)Nc2ccccc2)cc1`, the Activity with Rattus norvegicus [3] was 2.88%.

Regarding `O=C1CN(C(=O)CNc2ccc(S(=O)(=O)NC(=O)Nc3ccccc3)cc2)c2ccccc2N1`, the Activity in the test with Rattus norvegicus [3] was 22.01%.

In the case of `Cc1nc2ccccc2n(CC(=O)Nc2ccc(S(=O)(=O)NC(=S)NC3CCCCC3)cc2)c1=O`, the Activity in the test on Rattus norvegicus [3] is given as 33.23%. Also, the EC50 in test [2] was found to be 2.69 µM. Besides, in test [4], the IC50 is 0.35 µM.

For the compound `CCCCNC(=O)NS(=O)(=O)c1ccc(NCC(=O)N2CC(=O)Nc3ccccc32)cc1`, in the test with Rattus norvegicus [3], the Activity was 40.55%. Besides, the EC50 in test [2] was determined as 1.95 µM. For the same compound, the IC50 in test [4] came to 1.32 µM.

`CCCCNC(=S)NS(=O)(=O)c1ccc(NC(=O)Cn2c(=O)c(C)nc3ccccc32)cc1`: in the test with Rattus norvegicus [3], the Activity amounted to 43.84%. Besides, the EC50 in test [2] amounted to 2.82 µM. Besides, the IC50 in test [4] was determined as 0.369 µM.

On to `O=C(CN1CC(=O)Nc2ccccc21)Nc1ccc(S(=O)(=O)NC(=O)NC2CCCCC2)cc1`, for which the Activity in the test with Rattus norvegicus [3] is recorded as 39.81%. Also, the EC50 in test [2] stood at 1.54 µM. Also, in test [4], the IC50 worked out at 1.15 µM.

For the compound `O=C(CN1CC(=O)Nc2ccccc21)Nc1ccc(S(=O)(=O)NC(=O)Nc2ccccc2)cc1`, in the test with Rattus norvegicus [3], the Activity came out at 21.89%.

For `CCCCNC(=O)NS(=O)(=O)c1ccc(NC(=O)Cn2c(=O)c(C)nc3ccccc32)cc1`, in the test on Rattus norvegicus [3], the Activity was 40.55%. Moreover, the EC50 in test [2] was found to be 0.98 µM. In test [4], the 50% inhibitory concentration (IC50) turned out to be 0.491 µM.

For the compound `CCCCNC(=S)NS(=O)(=O)c1ccc(NC(=O)CN2CC(=O)Nc3ccccc32)cc1`, the Activity in the test on Rattus norvegicus [3] is 30.75%.

For the compound `O=C1CN(C(=O)CNc2ccc(S(=O)(=O)NC(=O)NC3CCCCC3)cc2)c2ccccc2N1`, in the test on Rattus norvegicus [3], the Activity is 49.62%. The EC50 in test [2] worked out at 1.89 µM. For the same compound, the half-inhibitory concentration (IC50) in test [4] amounted to 1.14 µM.

`Cc1nc2ccccc2n(CC(=O)Nc2ccc(S(=O)(=O)NC(=S)Nc3ccccc3)cc2)c1=O`: in the test on Rattus norvegicus [3], the Activity was 20.54%.

As to `CCCCNC(=O)NS(=O)(=O)c1ccc(NC(=O)CN2CC(=O)Nc3ccccc32)cc1`, the Activity in the test with Rattus norvegicus [3] was determined as 45.1%. Besides, the EC50 in test [2] is 1.69 µM. The IC50 in test [4] was 1.29 µM.

As to `Cc1ccc(NC(=S)NS(=O)(=O)c2ccc(CCNS(=O)(=O)c3ccccc3)cc2)cc1`, the EC50 in test [2] came out at 100 µM.

Turning to `COc1ccc(NC(=S)NS(=O)(=O)c2ccc(CCNS(=O)(=O)c3ccccc3)cc2)cc1`, the EC50 in test [2] stood at 1000 µM.

Consider `O=S(=O)(NCCc1ccc(S(=O)(=O)NC(=S)Nc2ccc(Cl)cc2)cc1)c1ccc(Cl)cc1`, for which the EC50 in test [2] was found to be 33.3 µM.

`COc1ccc(NC(=S)NS(=O)(=O)c2ccc(CCNS(=O)(=O)c3ccc(Cl)cc3)cc2)cc1`: the EC50 in test [2] is 33.3 µM.

Take `O=C(NC1CCCCC1)NS(=O)(=O)c1ccc(CCNS(=O)(=O)c2ccccc2)cc1`: the EC50 in test [2] worked out at 12.5 µM.

On to `CC1CCC(NC(=O)NS(=O)(=O)c2ccc(CCNS(=O)(=O)c3ccc(Cl)cc3)cc2)CC1` (stereo unspecified), for which the EC50 in test [2] amounted to 2.04 µM.

As to `CC1CCC(NC(=O)NS(=O)(=O)c2ccc(CCNS(=O)(=O)c3ccc(Br)cc3)cc2)CC1` (stereo unspecified), the EC50 in test [2] was 1.6 µM.

As to `CC1CCC(NC(=O)NS(=O)(=O)c2ccc(CCNS(=O)(=O)c3ccccc3)cc2)CC1` (stereo unspecified), in test [2], the EC50 is 3.4 µM.

As for `O=C(NC1CCCCC1)NS(=O)(=O)c1ccc(CCNS(=O)(=O)c2ccc(Cl)cc2)cc1`, the EC50 in test [2] was found to be 3.1 µM.

Turning to `O=C(NC1CCCCC1)NS(=O)(=O)c1ccc(CCNS(=O)(=O)c2ccc(Br)cc2)cc1`, the EC50 in test [2] was 2.4 µM.

With `CC(=O)Nc1ccc(S(=O)(=O)NCCc2ccc(S(=O)(=O)NC(=O)NC3CCC(C)CC3)cc2)cc1C` (stereo unspecified), the EC50 in test [2] was determined as 7.14 µM.

`CC(=O)Nc1ccc(S(=O)(=O)NCCc2ccc(S(=O)(=O)NC(=O)NC3CCC(C)CC3)cc2)cc1` (stereo unspecified): in test [2], the EC50 amounted to 20 µM.

For `O=S(=O)(NCCc1ccc(S(=O)(=O)NC(=S)Nc2ccc(Cl)cc2)cc1)c1ccccc1`, the EC50 in test [2] came out at 33.3 µM.

These data come from ChEMBL document CHEMBL3877322, “Design, synthesis, molecular modeling and anti-hyperglycemic evaluation of novel quinoxaline derivatives as potential PPARγ and SUR agonists” (Bioorg Med Chem, 2017).
